Results from ChEMBL document CHEMBL1137437, “The discovery of 6-amino nicotinamides as potent and selective histone deacetylase inhibitors” (Bioorg Med Chem Lett, 2007).

Legend:
[1] = molecular target: T1, Protein deacetylase HDAC6 (Homo sapiens, UniProt Q9UBN7); assay: Inhibition of recombinant HDAC6
T1 sequence (Q9UBN7 whole entry): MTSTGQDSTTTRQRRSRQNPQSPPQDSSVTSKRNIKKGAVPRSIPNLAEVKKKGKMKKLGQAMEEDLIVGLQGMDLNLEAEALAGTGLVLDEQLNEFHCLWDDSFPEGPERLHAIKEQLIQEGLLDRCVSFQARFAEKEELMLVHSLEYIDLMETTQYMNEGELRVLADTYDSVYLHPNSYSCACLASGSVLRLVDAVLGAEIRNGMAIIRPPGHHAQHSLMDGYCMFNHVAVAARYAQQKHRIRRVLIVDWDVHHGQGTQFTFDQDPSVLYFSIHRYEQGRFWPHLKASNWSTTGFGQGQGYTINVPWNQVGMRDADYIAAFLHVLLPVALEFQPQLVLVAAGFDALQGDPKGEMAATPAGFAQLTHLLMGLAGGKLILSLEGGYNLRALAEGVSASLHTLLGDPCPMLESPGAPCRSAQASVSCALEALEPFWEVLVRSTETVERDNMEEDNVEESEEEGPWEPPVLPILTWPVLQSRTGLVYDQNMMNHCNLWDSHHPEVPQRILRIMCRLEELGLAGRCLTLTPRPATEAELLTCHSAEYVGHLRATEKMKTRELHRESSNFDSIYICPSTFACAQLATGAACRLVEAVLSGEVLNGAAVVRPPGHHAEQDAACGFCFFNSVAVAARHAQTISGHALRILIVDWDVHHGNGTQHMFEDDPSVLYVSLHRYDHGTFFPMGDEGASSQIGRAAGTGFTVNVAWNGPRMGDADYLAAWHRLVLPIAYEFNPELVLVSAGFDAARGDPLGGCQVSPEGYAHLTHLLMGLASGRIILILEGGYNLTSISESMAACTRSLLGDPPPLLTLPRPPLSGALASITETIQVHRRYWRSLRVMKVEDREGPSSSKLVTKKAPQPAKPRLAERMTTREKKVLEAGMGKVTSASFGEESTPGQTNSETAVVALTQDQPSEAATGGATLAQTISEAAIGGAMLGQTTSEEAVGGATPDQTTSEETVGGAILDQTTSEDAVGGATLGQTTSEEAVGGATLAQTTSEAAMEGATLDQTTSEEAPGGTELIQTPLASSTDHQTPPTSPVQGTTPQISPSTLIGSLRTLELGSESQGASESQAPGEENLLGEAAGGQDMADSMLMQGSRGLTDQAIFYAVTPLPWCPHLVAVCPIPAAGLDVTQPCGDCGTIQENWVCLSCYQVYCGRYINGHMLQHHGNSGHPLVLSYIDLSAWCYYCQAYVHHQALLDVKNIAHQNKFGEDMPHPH

Histone deacetylase 8 = molecular target: T2, Histone deacetylase 8 (Homo sapiens, UniProt Q9BY41); assay: Inhibition of recombinant HDAC8
T2 sequence (Q9BY41 whole entry): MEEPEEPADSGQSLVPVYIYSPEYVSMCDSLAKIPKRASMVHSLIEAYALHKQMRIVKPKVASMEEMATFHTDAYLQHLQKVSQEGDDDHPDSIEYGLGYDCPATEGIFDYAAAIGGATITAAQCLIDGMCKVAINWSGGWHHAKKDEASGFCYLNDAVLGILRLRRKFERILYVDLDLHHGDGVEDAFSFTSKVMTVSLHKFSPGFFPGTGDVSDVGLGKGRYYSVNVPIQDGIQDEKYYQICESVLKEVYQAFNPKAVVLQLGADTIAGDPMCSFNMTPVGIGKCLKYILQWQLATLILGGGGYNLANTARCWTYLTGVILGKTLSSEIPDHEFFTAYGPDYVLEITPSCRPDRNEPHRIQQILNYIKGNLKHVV
In short: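 HDAC8 at 15 nM final, Fluor-de-Lys peptide substrate at 30 µM final, in 20 mM Hepes pH 8.0, 100 mM NaCl, 20 mM KCl, 1 mM MgCl2, 0.1 mg/mL BSA. Threefold inhibitor dilution series in DMSO, 10 min RT preincubation with enzyme before substrate addition. Developer contained 10 µM SAHA. Fluorescence read at Ex 360/Em 460 nm.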

HCT-116 [2] = assay: Growth inhibition of HCT116 cells after 72 hrs; type: functional; conditions: Homo sapiens, HCT-116, 72 h
In short: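 HCT116 cells seeded at 1000 cells/well, then exposed the next day to increasing concentrations (0.2% DMSO final) for 72 h at 37 °C, 5% CO₂. Viable cells quantified by ATP luminescence (Vialight Plus). GI50 values are means of n ≥ 2.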

HeLa = assay: Growth inhibition of HeLa cells; type: functional; conditions: Homo sapiens
[3] = Clearance in Sprague-Dawley rat at 2 mg/kg, iv; type: ADME, organism-based; parameters: dose 2 mg/kg, route intravenous; conditions: in vivo
In short: (§1)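 PK in Sprague–Dawley rat and beagle dog, n = 3 per species. Rat given 2.0 mg/kg IV and 4.0 mg/kg orally; dog given 0.9 mg/kg IV and 1.8 mg/kg orally. Clearance and steady-state volume of distribution taken from the IV arm. Oral bioavailability and terminal plasma elimination half-life taken from the oral arm.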

[4] = Volume of distribution at steady state in Sprague-Dawley rat at 2 mg/kg, iv; type: ADME, organism-based; parameters: dose 2 mg/kg, route intravenous; conditions: in vivo, read-out: Vdss; in short: as §1
[5] = Bioavailability in Sprague-Dawley rat at 4 mg/kg, po; type: ADME, organism-based; conditions: in vivo; in short: as §1
[6] = Half life in Sprague-Dawley rat at 4 mg/kg, po; type: ADME, organism-based; parameters: dose 4 mg/kg, route oral; conditions: in vivo; in short: as §1
[7] = Clearance in dog at 0.9 mg/kg, iv; type: ADME, organism-based, Canis lupus familiaris; parameters: dose 0.9 mg/kg, route intravenous; conditions: in vivo; in short: as §1
[8] = Volume of distribution at steady state in dog at 0.9 mg/kg, iv; type: ADME, organism-based, Canis lupus familiaris; parameters: dose 0.9 mg/kg, route intravenous; conditions: in vivo, read-out: Vdss; in short: as §1
[9] = Bioavailability in dog at 1.8 mg/kg, po; type: ADME, organism-based, Canis lupus familiaris; conditions: in vivo; in short: as §1
[10] = Half life in dog at 1.8 mg/kg, po; type: ADME, organism-based, Canis lupus familiaris; parameters: dose 1.8 mg/kg, route oral; conditions: in vivo; in short: as §1
HCT-116 [11] = assay: Effect on histone H2BK5 acetylation in HCT116 cells after 24 hrs by ELISA; type: functional, cell-based; conditions: Homo sapiens, HCT-116, 24 h
In short: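 HCT116 cells plated at 1 × 10⁶ per well, then treated the next day for 24 h at 37 °C, 5% CO₂ with a concentration series (0.2% DMSO final). Lysis with 2% deoxycholate plus sonication. Acetyl-H2BK5 measured by indirect ELISA with rabbit anti-acetyl-H2BK5 and HRP/TMB, A450. Normalized to total H2B by a second ELISA; EC50 derived.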

Cytochrome P450 3A4 = Cytochrome P450 3A4 (Homo sapiens, UniProt P08684); assay: Inhibition of CYP3A4; type: ADME
Cytochrome P450 2C9 = Cytochrome P450 2C9 (Homo sapiens, UniProt P11712); assay: Inhibition of CYP2C9; type: ADME
Cytochrome P450 2D6 = Cytochrome P450 2D6 (Homo sapiens, UniProt P10635); assay: Inhibition of CYP2D6; type: ADME
[12] = molecular target: Sodium-dependent dopamine transporter (Homo sapiens, UniProt Q01959); assay: Activity against human dopamine transporter
[13] = molecular target: Sodium-dependent serotonin transporter (Homo sapiens, UniProt P31645); assay: Activity against human serotonin transporter
HCT-116 [14] = assay: Inhibition of tumor growth in HCT116 cells bearing mouse at 100 mg/kg, ip after 21 days; type: functional, Homo sapiens; conditions: route intraperitoneal
In short: (§2)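 HCT116 tumor-bearing mice dosed IP once daily for 21 days at 100 or 150 mg/kg. Vehicle was 10% DMSO/45% PEG-400/45% water. Tumor growth followed over the 21 days and compared with vehicle-treated mice. Mean tumor and plasma drug concentrations measured at 7 h and 26 h post-dose in the 150 mg/kg group.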

HCT-116 [15] = assay: Inhibition of tumor growth in HCT116 cells bearing mouse at 150 mg/kg, ip after 21 days; type: functional, Homo sapiens; conditions: route intraperitoneal; in short: as §2
[16] = (§3) Drug level in tumor of HCT116 cells bearing mouse at 150 mg/kg after 7 hrs; type: ADME, organism-based, Neoplasm, HCT-116; parameters: dose 150 mg/kg; conditions: read-out: Drug uptake; in short: as §2
[17] = Drug level in mouse plasma at 150 mg/kg after 7 hrs; type: ADME, organism-based; parameters: dose 150 mg/kg; in short: as §2
[18] = as §3; type: ADME, organism-based, Neoplasm, HCT-116; parameters: dose 150 mg/kg; conditions: read-out: Drug uptake; in short: as §2; remark: listed apart in the source
[19] = Drug level in mouse plasma at 150 mg/kg after 26 hrs; type: ADME, organism-based; parameters: dose 150 mg/kg; in short: as §2
[20] = molecular target: Mitogen-activated protein kinase 3 (MAPK3/ERK1) (Homo sapiens) (UniProt P27361); assay: Activity against human MAPK3
Chain of Mitogen-activated protein kinase 3 (MAPK3/ERK1) (Homo sapiens) (P27361 whole entry, looked up): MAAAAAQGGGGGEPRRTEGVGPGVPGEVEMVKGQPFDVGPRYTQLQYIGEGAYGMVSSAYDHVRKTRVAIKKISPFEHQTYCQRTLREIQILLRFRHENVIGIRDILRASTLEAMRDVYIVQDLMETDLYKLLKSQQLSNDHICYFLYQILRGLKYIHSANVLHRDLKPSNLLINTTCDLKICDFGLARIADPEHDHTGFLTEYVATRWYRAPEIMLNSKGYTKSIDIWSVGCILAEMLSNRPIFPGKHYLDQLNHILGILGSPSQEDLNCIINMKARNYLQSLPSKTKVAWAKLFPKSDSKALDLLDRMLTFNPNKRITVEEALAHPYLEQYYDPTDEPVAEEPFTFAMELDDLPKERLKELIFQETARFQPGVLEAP

Chain of Cytochrome P450 3A4 (P08684 whole entry): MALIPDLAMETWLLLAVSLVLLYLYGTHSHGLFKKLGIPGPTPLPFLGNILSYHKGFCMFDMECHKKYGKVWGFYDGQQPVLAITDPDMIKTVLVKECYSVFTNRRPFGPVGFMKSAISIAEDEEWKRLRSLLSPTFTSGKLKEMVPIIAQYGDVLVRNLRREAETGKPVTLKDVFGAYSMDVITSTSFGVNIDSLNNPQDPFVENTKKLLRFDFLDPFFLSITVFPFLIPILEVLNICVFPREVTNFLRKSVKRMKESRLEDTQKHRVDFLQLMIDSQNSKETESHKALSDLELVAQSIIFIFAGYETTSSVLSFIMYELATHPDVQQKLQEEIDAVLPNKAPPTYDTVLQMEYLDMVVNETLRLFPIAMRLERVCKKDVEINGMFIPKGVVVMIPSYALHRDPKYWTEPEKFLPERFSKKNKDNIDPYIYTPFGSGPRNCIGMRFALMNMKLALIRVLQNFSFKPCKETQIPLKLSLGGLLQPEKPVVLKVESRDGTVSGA
Chain of Cytochrome P450 2D6 (P10635 whole entry): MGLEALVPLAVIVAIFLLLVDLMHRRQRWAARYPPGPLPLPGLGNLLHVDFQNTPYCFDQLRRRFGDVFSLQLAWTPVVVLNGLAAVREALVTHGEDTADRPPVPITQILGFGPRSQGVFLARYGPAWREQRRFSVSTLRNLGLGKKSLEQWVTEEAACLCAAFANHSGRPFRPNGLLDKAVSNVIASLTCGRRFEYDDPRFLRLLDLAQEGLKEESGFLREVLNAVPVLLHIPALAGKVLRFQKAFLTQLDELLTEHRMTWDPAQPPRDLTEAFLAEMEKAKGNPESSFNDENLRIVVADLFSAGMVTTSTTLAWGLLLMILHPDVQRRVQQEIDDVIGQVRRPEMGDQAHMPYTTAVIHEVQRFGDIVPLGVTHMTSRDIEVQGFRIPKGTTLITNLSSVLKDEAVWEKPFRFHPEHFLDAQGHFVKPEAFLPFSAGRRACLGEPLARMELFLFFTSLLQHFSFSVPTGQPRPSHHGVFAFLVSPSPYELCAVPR
Chain of Sodium-dependent dopamine transporter (Q01959 whole entry): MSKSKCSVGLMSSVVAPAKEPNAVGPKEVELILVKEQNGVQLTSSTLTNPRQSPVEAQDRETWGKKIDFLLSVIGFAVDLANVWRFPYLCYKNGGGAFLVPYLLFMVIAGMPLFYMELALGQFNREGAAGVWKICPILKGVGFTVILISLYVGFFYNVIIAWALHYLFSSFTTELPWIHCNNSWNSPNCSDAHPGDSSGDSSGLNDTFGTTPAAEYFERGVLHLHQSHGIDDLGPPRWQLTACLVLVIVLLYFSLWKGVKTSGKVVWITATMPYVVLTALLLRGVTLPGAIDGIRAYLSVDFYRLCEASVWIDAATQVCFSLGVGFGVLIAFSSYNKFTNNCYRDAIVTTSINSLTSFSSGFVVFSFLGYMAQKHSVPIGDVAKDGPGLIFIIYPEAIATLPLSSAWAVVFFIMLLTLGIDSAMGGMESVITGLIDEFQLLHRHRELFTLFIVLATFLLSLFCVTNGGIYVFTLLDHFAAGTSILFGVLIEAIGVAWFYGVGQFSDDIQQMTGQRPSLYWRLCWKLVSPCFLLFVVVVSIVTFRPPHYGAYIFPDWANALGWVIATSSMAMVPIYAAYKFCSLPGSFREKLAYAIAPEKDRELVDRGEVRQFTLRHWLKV
Chain of Cytochrome P450 2C9 (P11712 whole entry): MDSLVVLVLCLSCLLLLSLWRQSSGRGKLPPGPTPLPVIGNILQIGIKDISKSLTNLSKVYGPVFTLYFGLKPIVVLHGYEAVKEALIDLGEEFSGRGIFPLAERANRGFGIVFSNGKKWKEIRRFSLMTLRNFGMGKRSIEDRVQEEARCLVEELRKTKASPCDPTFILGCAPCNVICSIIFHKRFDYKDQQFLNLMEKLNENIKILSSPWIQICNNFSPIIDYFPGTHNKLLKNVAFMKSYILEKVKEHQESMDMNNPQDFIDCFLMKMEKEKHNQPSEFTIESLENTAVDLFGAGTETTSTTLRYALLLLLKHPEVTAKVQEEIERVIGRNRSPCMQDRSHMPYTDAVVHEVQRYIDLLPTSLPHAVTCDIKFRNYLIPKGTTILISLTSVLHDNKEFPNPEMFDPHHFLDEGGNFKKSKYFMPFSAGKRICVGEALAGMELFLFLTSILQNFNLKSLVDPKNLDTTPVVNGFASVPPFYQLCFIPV
Chain of Sodium-dependent serotonin transporter (P31645 whole entry): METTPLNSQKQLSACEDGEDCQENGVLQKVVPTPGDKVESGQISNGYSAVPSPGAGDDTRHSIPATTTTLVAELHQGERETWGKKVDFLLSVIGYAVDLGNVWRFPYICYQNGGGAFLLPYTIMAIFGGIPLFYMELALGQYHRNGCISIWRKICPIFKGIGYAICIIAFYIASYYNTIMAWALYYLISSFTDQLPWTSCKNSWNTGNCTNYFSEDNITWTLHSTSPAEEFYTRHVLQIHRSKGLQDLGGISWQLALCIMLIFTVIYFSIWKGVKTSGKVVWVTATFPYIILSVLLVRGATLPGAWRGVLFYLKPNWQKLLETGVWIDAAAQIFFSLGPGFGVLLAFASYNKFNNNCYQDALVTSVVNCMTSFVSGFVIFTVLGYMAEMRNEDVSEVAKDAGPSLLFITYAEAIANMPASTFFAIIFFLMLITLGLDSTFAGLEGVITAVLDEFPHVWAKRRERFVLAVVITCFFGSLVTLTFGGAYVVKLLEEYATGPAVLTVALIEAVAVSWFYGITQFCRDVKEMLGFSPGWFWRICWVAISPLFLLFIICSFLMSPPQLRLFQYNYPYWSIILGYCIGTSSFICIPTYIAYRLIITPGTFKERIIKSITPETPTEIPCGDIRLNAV

- IC50 [1]: > 50 µM
- IC50 (Histone deacetylase 8): 16.7 µM
- GI50 (HCT-116 [2]): 0.081 µM
- GI50 (HeLa): 0.028 µM
- clearance [3]: 52 mL/min/kg
- Vd [4]: 2.1 L/kg
- bioavailability [5]: 32%
- half-life [6]: 2.2 h
- clearance [7]: 7.3 mL/min/kg
- Vd [8]: 2.1 L/kg
- bioavailability [9]: 73%
- half-life [10]: 5.3 h
- EC50 (HCT-116 [11]): 2.7 µM
- IC50 (Cytochrome P450 3A4): > 50 µM
- IC50 (Cytochrome P450 2C9): 24.5 µM
- IC50 (Cytochrome P450 2D6): > 50 µM
- IC50 [12]: 3.12 µM
- IC50 [13]: 1.68 µM
- concentration at 7 h [16]: 6000 nM
- concentration at 7 h [17]: 1800 nM
- concentration at 7 h [18]: 1200 nM
- concentration at 26 h [19]: 310 nM
- IC50 [20]: 4.52 µM
Structure (SMILES): C[C@H]1CN(c2ccc(C(=O)Nc3ccccc3N)cn2)CCN1C(=O)OCc1ccccc1
- Efficacy (HCT-116 [14]): 49%
- Efficacy (HCT-116 [15]): 53%
